According to ChEMBL document CHEMBL2331228, “Synthesis and insight into the structure-activity relationships of chalcones as antimalarial agents” (J Med Chem, 2013):
Values after ≈ are worked out from the molar mass of the structure shown. Active and inactive are the calls of the source. The rule behind the calls is not given here.

Tests used:
Plasmodium falciparum [1] = assay: Antimalarial activity against schizont stage of chloroquine-sensitive Plasmodium falciparum 3D7 assessed as reduction in parasitemia at 10 ug/ml after more than 40 hrs by Giemsa staining-based light microscopy; format: functional; set-up: scale not given: the % may be the effect or the level left
In short: (§1)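 Ring stages (5% D-sorbitol synchronized) of 3D7 were grown in RPMI with 10% FBS, gentamycin and Fungizone at 37 °C under CO2. They were exposed in duplicate to compound (DMSO stock, 5 mg/mL) at 2, 10 and 50 μg/mL, with 3% cell suspension and 1% parasitized cells, for >40 h. Giemsa-stained thin smears were counted for schizonts. MIC is the lowest concentration giving 100% inhibition of schizont maturation.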

Plasmodium falciparum [2] = assay: Antimalarial activity against schizont stage of chloroquine-sensitive Plasmodium falciparum 3D7 after more than 40 hrs by Giemsa staining-based light microscopic analysis; format: functional; details: 3D7, 40 h; in short: as §1
Plasmodium yoelii [3] = assay: Antimalarial activity against chloroquine-resistant Plasmodium yoelii N-67 infected in Swiss mouse assessed as mean survival time at 3 mg/kg/day, im administered for 3 days (reference value: 9.20 +/- 0.44 days); format: functional; details: route intramuscular
Plasmodium yoelii [4] = assay: Antimalarial activity against chloroquine-resistant Plasmodium yoelii N-67 infected in Swiss mouse assessed as reduction in parasitemia at 3 mg/kg/day, im administered for 3 days measured on day 4 relative to control; format: functional; set-up: scale not given: the % may be the effect or the level left; details: route intramuscular
[5] = Selectivity index, ratio of CC50 for african green monkey Vero C1008 cells to IC50 for Plasmodium falciparum 3D7; format: functional
In short: (§2)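 SI = CC50 (Vero, 72 h MTT) / IC50. IC50 comes from a 72 h SYBR Green I fluorescence assay: seven 2-fold dilutions in duplicate, 2% cell suspension at 0.8% parasitemia, and Logit regression of the dose-response.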

[6] = Selectivity index, ratio of CC50 for african green monkey Vero C1008 cells to IC50 for Plasmodium falciparum K1; format: functional; in short: as §2
[7] = Cytotoxicity against african green monkey Vero C1008 cells after 72 hrs by MTT assay; format: cell-based; details: chlorocebus sabaeus
In short: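 Vero (C1008) cells were incubated with dilutions of compound for 72 h and read by MTT. CC50 was obtained by nonlinear regression.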

Plasmodium falciparum [8] = assay: Resistance ratio of IC5O for Plasmodium falciparum K1 to IC50 for Plasmodium falciparum 3D7; format: functional
In short: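 Ratio of K1 IC50 to 3D7 IC50. Both come from the 72 h SYBR Green I fluorescence assay: seven 2-fold dilutions in duplicate, 0.8% parasitemia, IC50 by logit regression.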

Plasmodium falciparum [9] = assay: Antimalarial activity against schizont stage of chloroquine-sensitive Plasmodium falciparum 3D7 after 72 hrs by SYBR Green I-based fluorescence assay; format: functional, organism-based; details: 3D7, 72 h
In short: (§3)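 Parasites cultured in RPMI with 10% FBS, gentamycin and Fungizone (pH 7.2) at 37 °C in CO2. Compounds from DMSO stock (5 mg/mL). Seven 2-fold serial dilutions, duplicate wells. Cells added at 2% hematocrit, 0.8% parasitemia; uninfected-cell wells kept as background. After 72 h, lysis buffer with SYBR Green I, 1 h at 37 °C, fluorescence read. IC50 by logit regression of dose-response.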

Plasmodium falciparum [10] = assay: Antimalarial activity against Plasmodium falciparum; format: functional
Plasmodium yoelii [11] = assay: Antimalarial activity against chloroquine-resistant Plasmodium yoelii N-67 infected in Swiss mouse assessed as mean survival time at 20 mg/kg/day, po administered for 3 days (reference value: 9.20 +/- 0.44 days); format: functional
Plasmodium yoelii [12] = assay: Antimalarial activity against chloroquine-resistant Plasmodium yoelii N-67 infected in Swiss mouse assessed as reduction in parasitemia at 20 mg/kg/day, po administered for 3 days measured on day 4 relative to control; format: functional; set-up: scale not given: the % may be the effect or the level left
Plasmodium falciparum [13] = assay: Antimalarial activity against schizont stage of chloroquine-sensitive Plasmodium falciparum 3D7 assessed as reduction in parasitemia at 2 to 10 ug/ml after more than 40 hrs by Giemsa staining-based light microscopy; format: functional; set-up: scale not given: the % may be the effect or the level left; in short: as §1
Plasmodium yoelii [14] = assay: Antimalarial activity against chloroquine-resistant Plasmodium yoelii N-67 infected in Swiss mouse assessed as mean survival time of host at 50 mg/kg/day, ip administered for 3 days (reference value: 9.20 +/- 0.44 days); format: functional; details: route intraperitoneal
Plasmodium yoelii [15] = assay: Antimalarial activity against chloroquine-resistant Plasmodium yoelii N-67 infected in Swiss mouse assessed as reduction in parasitemia at 50 mg/kg/day, ip administered for 3 days measured on day 4 relative to control; format: functional; set-up: scale not given: the % may be the effect or the level left; details: route intraperitoneal
Plasmodium falciparum [16] = assay: Antimalarial activity against chloroquine-resistant Plasmodium falciparum K1 after 72 hrs by SYBR Green I-based fluorescence assay; format: functional, organism-based; details: K1, 72 h; in short: as §3
Plasmodium falciparum [17] = assay: Activation of Plasmodium falciparum recombinant Falcipain-3 using Z-LR-AMC as substrate at high concentration after 30 mins by microplate reader analysis
[18] = Inhibition of Plasmodium falciparum recombinant Falcipain-2 using Z-LR-AMC as substrate after 30 mins by microplate reader analysis
Plasmodium falciparum [19] = assay: Inhibition of Plasmodium falciparum recombinant Falcipain-3 using Z-LR-AMC as substrate at low concentration after 30 mins by microplate reader analysis
[20] = Mean residence time in Sprague-Dawley rat at 50 mg/kg, po by LC-MS/MS analysis; format: ADME, organism-based; set-up: dose 50 mg/kg, route oral; details: in vivo
In short: (§4)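 Male Sprague-Dawley rats (n = 5, 220−240 g), single oral dose 50 mg/kg. Plasma stored at −70 °C, processed by acetonitrile protein precipitation, and analysed by LC-MS/MS with QC samples among calibrators.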

[21] = Apparent oral volume of distribution in Sprague-Dawley rat at 50 mg/kg by LC-MS/MS analysis; format: ADME, organism-based; set-up: dose 50 mg/kg, route oral; details: in vivo; in short: as §4
[22] = Apparent oral clearance in Sprague-Dawley rat at 50 mg/kg by LC-MS/MS analysis; format: ADME, organism-based; set-up: dose 50 mg/kg, route oral; details: in vivo; in short: as §4
[23] = Elimination half life in Sprague-Dawley rat at 50 mg/kg, po by LC-MS/MS analysis; format: ADME, organism-based; set-up: dose 50 mg/kg, route oral; details: in vivo, read-out: beta t1/2 (converted); in short: as §4
[24] = Tmax in Sprague-Dawley rat at 50 mg/kg, po by LC-MS/MS analysis; format: ADME, organism-based; set-up: dose 50 mg/kg, route oral; details: in vivo; in short: as §4
[25] = Cmax in Sprague-Dawley rat at 50 mg/kg, po by LC-MS/MS analysis; format: ADME, organism-based; set-up: dose 50 mg/kg, route oral; details: in vivo; in short: as §4
[26] = AUC (0 to t) in Sprague-Dawley rat at 50 mg/kg, po by LC-MS/MS analysis; format: ADME, organism-based; set-up: dose 50 mg/kg, route oral; details: plasma; in short: as §4
Plasmodium yoelii [27] = assay: Antimalarial activity against chloroquine-resistant Plasmodium yoelii N-67 infected in Swiss mouse assessed as mean survival time at 50 mg/kg/day, po administered for 3 days (reference value: 9.20 +/- 0.44 days); format: functional
Plasmodium yoelii [28] = assay: Antimalarial activity against chloroquine-resistant Plasmodium yoelii N-67 infected in Swiss mouse assessed as reduction in parasitemia at 50 mg/kg/day, po administered for 3 days measured on day 4 relative to control; format: functional; set-up: scale not given: the % may be the effect or the level left

CC1(C)CCc2cc(C(=O)/C=C/c3ccc([N+](=O)[O-])cc3)c(O)cc2O1
Activity (Plasmodium falciparum [1]): <100%
MIC (Plasmodium falciparum [2]): > 28.3 µM

CCO[C@H]1O[C@@H]2O[C@@]3(C)CC[C@H]4[C@H](C)CC[C@@H]([C@H]1C)[C@@]24OO3 [ARTEMOTIL]
MST (Plasmodium yoelii [3]): >28 days
Activity (Plasmodium yoelii [4]): 100%
Ratio CC50/IC50 [5]: 98720
Ratio CC50/IC50 [6]: 124857
CC50 at 72 h [7]: 136000 nM
Ratio IC50 (Plasmodium falciparum [8]): 0.79
IC50 (Plasmodium falciparum [9]): 1.37 nM

CC(C)=CCc1cc(C(=O)/C=C/c2ccc(O)cc2)c(O)c(CC=C(C)C)c1O [MEDICAGENIN]
MIC (Plasmodium falciparum [10]): 5.1 µM (≈ 2 µg/mL)
MIC (Plasmodium falciparum [2]): 5.1 µM (≈ 2 µg/mL)

CC1(C)CCc2cc(C(=O)/C=C/c3ccc(Cl)c(Cl)c3)c(O)cc2O1
Activity (Plasmodium falciparum [1]): <100%
MIC (Plasmodium falciparum [2]): > 26.6 µM

CCN(CC)CCCC(C)Nc1ccnc2cc(Cl)ccc12 (centres undefined) [CHLOROQUINE]
MST (Plasmodium yoelii [11]): >28 days
Activity (Plasmodium yoelii [12]): 99%

CC1(C)CCc2cc(C(=O)/C=C/c3ccccn3)c(O)cc2O1
Activity (Plasmodium falciparum [13]): <100%
MIC (Plasmodium falciparum [2]): > 32.4 µM

CC(C)=CCC1=C/C(=C(O)\C=C\c2ccc(O)cc2)C(=O)C(CC=C(C)C)(CC=C(C)C)C1=O [MUNCHIWARIN]
MIC (Plasmodium falciparum [10]): 4.34 µM (≈ 2 µg/mL)

CC(C)CCC[C@H](C)CCC[C@H](C)CCCC1(C)CCc2cc(C(=O)/C=C/c3cccnc3)c(O)cc2O1 (some centres undefined)
Activity (Plasmodium falciparum [13]): <100%
MIC (Plasmodium falciparum [2]): > 19.3 µM

CC(C)CCC[C@H](C)CCC[C@H](C)CCCC1(C)CCc2cc(C(=O)/C=C/c3ccccn3)c(O)cc2O1 (some centres undefined)
Activity (Plasmodium falciparum [13]): <100%
MIC (Plasmodium falciparum [2]): > 19.3 µM

CC(C)=CCCC1(C)C=Cc2c(O)c(C(=O)/C=C/c3cc(C=O)ccc3O)cc(CC=C(C)C)c2O1 (centres undefined)
MST (Plasmodium yoelii [14]): 12.6 days
Activity (Plasmodium yoelii [15]): 71%
Ratio CC50/IC50 [5]: 1210
Ratio CC50/IC50 [6]: 242
CC50 at 72 h [7]: 88600 nM
Ratio IC50 (Plasmodium falciparum [8]): 5
IC50 (Plasmodium falciparum [16]): 366 nM
IC50 (Plasmodium falciparum [9]): 73.2 nM
MIC (Plasmodium falciparum [2]): 0.25 µM (≈ 0.122 µg/mL)

CC1(C)CCc2cc(C(=O)/C=C/c3ccc(F)c(F)c3)c(O)cc2O1
Activity (Plasmodium falciparum [1]): <100%
MIC (Plasmodium falciparum [2]): > 29.1 µM

CC(C)=CCCC1(C)C=Cc2ccc(O)c(C(=O)/C=C/c3ccc(O)c(C=O)c3)c2O1 (centres undefined)
MST (Plasmodium yoelii [14]): 16.75 days
Activity (Plasmodium yoelii [15]): 88%
Ratio CC50/IC50 [5]: 334
Ratio CC50/IC50 [6]: 376
CC50 at 72 h [7]: 31700 nM
Ratio IC50 (Plasmodium falciparum [8]): 0.9
IC50 (Plasmodium falciparum [16]): 84.2 nM
IC50 (Plasmodium falciparum [9]): 94.7 nM
MIC (Plasmodium falciparum [2]): 0.39 µM (≈ 0.163 µg/mL)

CC(C)=CCCC1(C)C=Cc2ccc(O)c(C(=O)/C=C/c3cc(C=O)ccc3O)c2O1 (centres undefined)
Activity (Plasmodium falciparum [17]): Active
IC50 [18]: 4600 nM
inhibition (Plasmodium falciparum [19]): inactive
MST (Plasmodium yoelii [14]): 18.4 days
Activity (Plasmodium yoelii [15]): 87%
Ratio CC50/IC50 [5]: 1173
CC50 at 72 h [7]: 103000 nM
IC50 (Plasmodium falciparum [16]): > 1200 nM
IC50 (Plasmodium falciparum [9]): 87.5 nM
MIC (Plasmodium falciparum [2]): 0.31 µM (≈ 0.13 µg/mL)

CC1(C)CCc2cc(C(=O)/C=C/c3cccc([N+](=O)[O-])c3)c(O)cc2O1
Activity (Plasmodium falciparum [1]): <100%
MIC (Plasmodium falciparum [2]): > 28.2 µM

CC(C)=CCCC1(C)C=Cc2c(ccc(C(=O)/C=C/c3ccc(O)c(C=O)c3)c2O)O1 (centres undefined)
Activity (Plasmodium falciparum [17]): Active
IC50 [18]: 5500 nM
inhibition (Plasmodium falciparum [19]): Active
MST (Plasmodium yoelii [14]): 12.33 days
Activity (Plasmodium yoelii [15]): 89%
Ratio CC50/IC50 [5]: 79
Ratio CC50/IC50 [6]: 9
CC50 at 72 h [7]: 9900 nM
Ratio IC50 (Plasmodium falciparum [8]): 8.7
IC50 (Plasmodium falciparum [16]): 1090 nM
IC50 (Plasmodium falciparum [9]): 125 nM
MIC (Plasmodium falciparum [2]): 0.59 µM (≈ 0.247 µg/mL)

CC(C)=CCCC1(C)C=Cc2c(ccc(C(=O)/C=C/c3cc(C=O)ccc3O)c2O)O1 (centres undefined)
Activity (Plasmodium falciparum [17]): Active
IC50 [18]: 13500 nM
inhibition (Plasmodium falciparum [19]): inactive
MRT [20]: 3.89 h
Vd/F [21]: 433 L/kg
CL/F [22]: 2140 mL/min/kg
half-life [23]: 2.32 h
Tmax [24]: 3 h
Cmax [25]: 78.3 ng/mL
AUC(0-t) [26]: 389 ng·h/mL
MST (Plasmodium yoelii [27]): 9.2 days
MST (Plasmodium yoelii [14]): 17.4 days
Activity (Plasmodium yoelii [28]): 23%
Activity (Plasmodium yoelii [15]): 98%
Ratio CC50/IC50 [5]: 64
Ratio CC50/IC50 [6]: 23.7
CC50 at 72 h [7]: 22200 nM
Ratio IC50 (Plasmodium falciparum [8]): 2.6
IC50 (Plasmodium falciparum [16]): 935 nM
IC50 (Plasmodium falciparum [9]): 347 nM
MIC (Plasmodium falciparum [2]): 1.19 µM (≈ 0.498 µg/mL)

CN(C)c1ccc(/C=C/C(=O)c2ccc3c(c2O)CCC(C)(C)O3)cc1
Activity (Plasmodium falciparum [1]): <100%
MIC (Plasmodium falciparum [2]): > 28.5 µM
